Tests used:
[1] = molecular target: pig gastric microsomal H,K-ATPase (Sus scrofa, UniProt P19156); test: H,K-ATPase assay; format: biochemical; conditions: for Attenuation of H,K-ATPase activity: non-physiological concentrations greater than 10^-7 M (up to 1 μM); for Inhibitory activity against H,K-ATPase: physiological concentrations (10^-9–10^-8 M)
[2] = tested on: IL-8 secretion by human gastric adenocarcinoma (AGS) cells; test: IL-8 secretion by AGS cells; format: cell-based; conditions: 24 h, read-out: IC50, inhibition of baseline IL-8 secretion
Procedure, shortened: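 AGS cells in Ham's F-12 with 10% FBS and antibiotics (37°C, 5% CO2), passages 42–56. Seeded at 50,000 cells/100 μl/well and attached 18 hr, then exposed to test compound with or without IL-1β (1 ng/ml) for 24 hr. Medium IL-8 measured by ELISA. Solvent controls included, solvents <1% final. Triplicates, ≥3 experiments; IC50 from three-parameter logistic fit.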

gastric damage = conditions: up to 100 mg/kg/d p.o., rat; cited from earlier work
rat stomach and blood = conditions: cited from earlier work
rat = conditions: cited from earlier work
dogs = conditions: cited from earlier work
cats = conditions: cited from earlier work
guinea-pig ileum = conditions: cited from earlier work
[3] = tested on: bacteria or mammalian cells; rat bone marrow cells; conditions: cited from earlier work
[4] = 14C-labeled ML 3000, rats; cited from earlier work
[5] = tested on: rabbit gastric parietal cells; test: Acid accumulation assay; format: cell-based; conditions: up to concentrations of 10^-4 M (data not shown)
gastric H,K-ATPase = conditions: cited from earlier work; for IC50: read-out: IC50, gastric proton pump activity

Sequence of pig gastric microsomal H,K-ATPase (P19156 2-1034 limits assumed): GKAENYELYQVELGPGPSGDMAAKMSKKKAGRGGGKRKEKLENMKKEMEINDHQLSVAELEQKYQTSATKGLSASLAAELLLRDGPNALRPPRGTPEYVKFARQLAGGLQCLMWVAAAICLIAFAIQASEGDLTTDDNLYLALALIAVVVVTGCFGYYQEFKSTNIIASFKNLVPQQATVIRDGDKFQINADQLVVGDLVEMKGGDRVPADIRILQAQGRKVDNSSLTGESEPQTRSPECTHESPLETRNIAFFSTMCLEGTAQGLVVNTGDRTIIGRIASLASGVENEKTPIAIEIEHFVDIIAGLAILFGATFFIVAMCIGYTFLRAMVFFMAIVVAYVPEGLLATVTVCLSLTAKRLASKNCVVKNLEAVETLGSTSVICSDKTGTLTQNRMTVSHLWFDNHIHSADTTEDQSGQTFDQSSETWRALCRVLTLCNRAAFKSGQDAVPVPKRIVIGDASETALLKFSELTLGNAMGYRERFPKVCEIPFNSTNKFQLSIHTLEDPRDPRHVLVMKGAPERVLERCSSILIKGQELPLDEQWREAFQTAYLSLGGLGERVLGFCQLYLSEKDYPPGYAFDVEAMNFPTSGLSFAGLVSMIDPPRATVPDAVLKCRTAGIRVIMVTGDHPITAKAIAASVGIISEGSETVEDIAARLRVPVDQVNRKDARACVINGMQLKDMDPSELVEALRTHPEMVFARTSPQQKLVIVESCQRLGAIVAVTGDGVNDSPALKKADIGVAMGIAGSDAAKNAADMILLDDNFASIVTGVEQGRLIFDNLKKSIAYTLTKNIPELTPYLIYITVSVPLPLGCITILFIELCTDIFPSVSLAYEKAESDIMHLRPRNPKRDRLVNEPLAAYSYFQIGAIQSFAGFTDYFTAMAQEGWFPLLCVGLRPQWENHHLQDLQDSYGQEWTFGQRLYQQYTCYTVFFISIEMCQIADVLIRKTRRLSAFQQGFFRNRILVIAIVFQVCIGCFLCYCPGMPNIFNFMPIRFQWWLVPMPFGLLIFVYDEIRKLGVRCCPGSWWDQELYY
Sequence of pig gastric microsomal H,K-ATPase (P18434 whole entry partner): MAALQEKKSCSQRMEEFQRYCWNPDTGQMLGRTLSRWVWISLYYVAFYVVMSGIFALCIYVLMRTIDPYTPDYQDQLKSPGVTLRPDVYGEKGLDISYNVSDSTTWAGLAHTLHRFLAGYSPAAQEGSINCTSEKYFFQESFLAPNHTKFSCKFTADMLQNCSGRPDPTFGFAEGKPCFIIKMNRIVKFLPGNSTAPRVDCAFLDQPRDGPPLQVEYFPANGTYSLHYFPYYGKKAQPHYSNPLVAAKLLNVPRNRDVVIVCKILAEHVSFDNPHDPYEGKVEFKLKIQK

CCCCC/C=C\C/C=C\C/C=C\C/C=C\CCCC(=O)O [Arachidonic acid]
IC50 [1]: 16.7 µM

CCCCC/C=C\C[C@@H](O)/C=C/C=C/C=C\[C@@H](O)CCCC(=O)O [LTB4, leukotriene B4]
Attenuation of H,K-ATPase activity [1]: significant attenuation | Inhibitory activity against H,K-ATPase [1]: neither leukotriene showed any inhibitory activity

CCCCC/C=C\C\C=C/C=C/C=C/[C@@H](SC[C@H](N)C(=O)NCC(=O)O)[C@@H](O)CCCC(=O)O [LTD4, leukotriene D4]
Attenuation of H,K-ATPase activity [1]: significant attenuation | Inhibitory activity against H,K-ATPase [1]: neither leukotriene showed any inhibitory activity

CC1(C)Cc2c(-c3ccccc3)c(-c3ccc(Cl)cc3)c(CC(=O)O)n2C1 [ML 3000, [2,2-dimethyl-6-(4-chlorophenyl)-7-phenyl-2,3-dihydro-1H-pyrrolizine-5-yl]-acetic acid]
IC50 [1]: 16.4 µM | Effect of ML 3000 acidification on H,K-ATPase inhibitory profile ([1]; ML 3000 titrated to pHs 2.0 to 7.4 for 30 min, 16.6 μM final concentration): no significant effect | Reversibility of H,K-ATPase inhibition ([1]; dilution from 100 μM to 3.3 μM): reversible | IC50 [2]: 0.46 µM | Gastric damage (gastric damage): no gastric damage | Gastric mucosal injury (rat stomach and blood): no gastric mucosal injury | Leukocyte adherence in mesenteric venules (rat stomach and blood): no effect | Gastric prostaglandin E2 synthesis (rat stomach and blood; rat stomach and blood): reduces | Inhibition of gastric or blood leukotriene B4 synthesis (rat stomach and blood; rat): not detected | Gastric damage and peristaltic disturbance (rat; animal models): neither gastric damage nor peristaltic disturbance | Rat locomotor activity or hexobarbital-induced sleep (rat): did not affect | Cardiovascular or respiratory effects (rat; rat): no cardiovascular or respiratory effects | Urine output (rat; rats): small transient reduction | Cardiovascular or respiratory effects (dogs): no cardiovascular or respiratory effects | Neuromuscular function (cats): without affect | Spasmogenic response (guinea-pig ileum): weak spasmogenic response | Genotoxicity: gene mutation frequencies in bacteria or mammalian cells, unscheduled DNA synthesis, chromosomal aberrations in rat bone marrow cells [3]: no effects | Distribution and excretion [4]: enterohepatic circulation and glucuronide conjugation

CS(=O)(=O)Nc1ccc([N+](=O)[O-])cc1OC1CCCCC1 [NS 398]
Inhibitory effect on microsomal H,K-ATPase activity ([1]; concentrations up to 10^-4 M): without inhibitory effects | Effect on acid accumulation by isolated rabbit parietal cells [5]: no effect

CCCCC[C@H](O)/C=C/[C@H]1[C@H](O)CC(=O)[C@@H]1C/C=C\CCCC(=O)O [PGE2, prostaglandin E2]
IC50 [1]: 15 µM | Inhibitory effect on pig gastric H,K-ATPase (gastric H,K-ATPase; pig, previous study): no inhibitory effect

CC(=O)Oc1ccccc1C(=O)O [acetyl salicylic acid]
Inhibitory effect on microsomal H,K-ATPase activity ([1]; concentrations up to 10^-3 M): without inhibitory effects | Effect on acid accumulation by isolated rabbit parietal cells [5]: no effect

COc1ccc2c(c1)c(CC(=O)O)c(C)n2C(=O)c1ccc(Cl)cc1 [indomethacin]
Inhibitory effect on microsomal H,K-ATPase activity ([1]; concentrations up to 10^-4 M): without inhibitory effects | Ki (gastric H,K-ATPase; read-out: Ki, inhibition of gastric H,K-ATPase): 670 µM

Cc1c(OCC(F)(F)F)ccnc1C[S+]([O-])c1nc2ccccc2[nH]1 (centres unmarked) [lansoprazole]
IC50 (gastric H,K-ATPase): 2.1 µM

COc1ccc2cc([C@H](C)C(=O)O)ccc2c1 [naproxen]
Inhibitory effect on microsomal H,K-ATPase activity ([1]; concentrations up to 10^-4 M): without inhibitory effects

COC(=O)c1cc2nc([S+]([O-])Cc3ncccc3C)[nH]c2cc1C (centres unmarked) [picoprazole]
IC50 (gastric H,K-ATPase): 2 µM

COCCCOc1ccnc(C[S+]([O-])c2nc3ccccc3[nH]2)c1C (centres unmarked) [rabeprazole]
IC50 (gastric H,K-ATPase): 0.072 µM

Reference: PMC368434 (BMC Gastroenterology, 2004)
